Converted amounts (≈) assume the structure as drawn. *1 amine or outer side, *2 acyl side, *3 side chain or, on linkers, in order; H or OH if unused. Where a SMILES comes first, the peptide text is derived from it. [ ]: non-standard residue; d: D form. The star is where a group is joined. Leuψ((S)CH(OH)CH2)dVal = CC(C)C[C@H](N[*:1])[C@@H](O)C[C@@H](C(=O)[*:2])C(C)C; X2 = OC[C@H]1O[C@H](O)[C@H](N*)[C@@H](O)[C@H]1O; NMeH = CN[C@@H](Cc1c[nH]cn1)C(=O)O; NHCH2(2-pyridyl) = c1ccc(CN*)nc1; NHC(CH2OH)3 = OCC(CO)(CO)N*; Boc = CC(C)(C)OC(=O)*; CO = O=C([*:1])[*:2]
Experiments:
[1] = target: Renin (Homo sapiens) (UniProt P00797); assay: Maximum hypotensive activity, the magnitude of the human renin dependent blood pressure component was measured. (administered perorally)
[2] = target: Renin (Homo sapiens) (UniProt P00797); assay: Maximum hypotensive activity, the magnitude of the human renin dependent blood pressure component was measured (administered intravenously.)
[3] = Solubility in water at 37 degrees Centigrade; assay type: physicochemical; conditions: read-out: S
In short: (§1)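 Visual estimate: compound added to distilled water in a series of clear tubes at 1-100 mg/mL, tubes shaken, observed first at 25 °C and again after 30 min in a 37 °C water bath.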

[4] = Solubility in water at 25 degrees Centigrade; assay type: physicochemical; conditions: read-out: S
In short: as §1

[5] = target: Renin (Homo sapiens) (UniProt P00797); assay: Tested in vitro for inhibitory activity against plasma renin in human plasma

Renin (Homo sapiens), sequence (P00797 whole entry, looked up): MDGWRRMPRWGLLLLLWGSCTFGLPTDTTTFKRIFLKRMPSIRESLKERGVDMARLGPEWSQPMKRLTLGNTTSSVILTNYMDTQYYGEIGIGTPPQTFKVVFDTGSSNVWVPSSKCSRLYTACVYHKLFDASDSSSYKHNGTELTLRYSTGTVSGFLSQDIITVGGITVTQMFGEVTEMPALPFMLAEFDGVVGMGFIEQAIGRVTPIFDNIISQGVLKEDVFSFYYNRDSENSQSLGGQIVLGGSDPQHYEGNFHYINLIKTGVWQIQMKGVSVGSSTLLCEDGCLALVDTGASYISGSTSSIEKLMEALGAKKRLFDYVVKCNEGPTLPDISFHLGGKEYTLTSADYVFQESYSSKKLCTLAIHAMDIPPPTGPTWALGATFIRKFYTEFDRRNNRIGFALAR

CC[C@H](C)[C@H](NC(=O)[C@H](C[C@H](O)[C@H](CC(C)C)NC(=O)[C@H](Cc1c[nH]cn1)N(C)C(=O)[C@H](Cc1ccccc1)NC(=O)[C@@H]1CCCN1C(=O)N[C@@H]1[C@@H](O)[C@@H](O)[C@@H](CO)O[C@@H]1O)C(C)C)C(=O)NCc1ccccn1 ({X2-CO}-PF[NMeH][Leuψ((S)CH(OH)CH2)dVal]I-{NHCH2(2-pyridyl)})
Hypotensive activity [1]: 37 mmHg | Hypotensive activity [2]: 36 mmHg

CC[C@H](C)[C@H](NC(=O)[C@H](C[C@H](O)[C@H](CC(C)C)NC(=O)[C@H](Cc1c[nH]cn1)N(C)C(=O)[C@H](Cc1ccccc1)NC(=O)[C@@H]1CCCN1C(=O)OC(C)(C)C)C(C)C)C(=O)NCc1ccccn1 (Boc-PF[NMeH][Leuψ((S)CH(OH)CH2)dVal]I-{NHCH2(2-pyridyl)})
solubility [3]: < 1000 µg/mL | solubility [4]: < 1000 µg/mL | IC50 [5]: 0.26 nM | Hypotensive activity [1]: 24 mmHg | Hypotensive activity [2]: 25 mmHg

CC[C@H](C)[C@H](NC(=O)[C@H](C[C@H](O)[C@H](CC(C)C)NC(=O)[C@H](Cc1cnc[nH]1)N(C)C(=O)[C@H](Cc1ccccc1)NC(=O)[C@@H]1CCCN1C(=O)N[C@@H]1[C@@H](O)[C@@H](O)[C@@H](CO)O[C@@H]1O)C(C)C)C(=O)NCc1ccccn1 ({X2-CO}-PF[NMeH][Leuψ((S)CH(OH)CH2)dVal]I-{NHCH2(2-pyridyl)})
solubility [3]: < 2000 µg/mL | solubility [4]: < 2000 µg/mL | IC50 [5]: 0.49 nM

CC[C@H](C)[C@H](NC(=O)[C@H](C[C@H](O)[C@H](CC(C)C)NC(=O)[C@H](Cc1c[nH]cn1)N(C)C(=O)[C@H](Cc1ccccc1)NC(=O)[C@@H]1CCCN1C(=O)NC(CO)(CO)CO)C(C)C)C(=O)NCc1ccccn1 ({NHC(CH2OH)3-CO}-PF[NMeH][Leuψ((S)CH(OH)CH2)dVal]I-{NHCH2(2-pyridyl)})
solubility [3]: 1000 µg/mL (≈ 1020 µM) | solubility [4]: 1000 µg/mL (≈ 1020 µM) | IC50 [5]: 0.33 nM | Hypotensive activity [1]: 38 mmHg | Hypotensive activity [2]: 40 mmHg

CC[C@H](C)[C@H](NC(=O)[C@H](C[C@H](O)[C@H](CC(C)C)NC(=O)[C@H](Cc1c[nH]cn1)N(C)C(=O)[C@H](Cc1ccccc1)NC(=O)[C@@H]1CCCN1C(=O)OC(C)(C)C)C(C)C)C(=O)NC(CO)(CO)CO (Boc-PF[NMeH][Leuψ((S)CH(OH)CH2)dVal]I-{NHC(CH2OH)3})
solubility [3]: < 1000 µg/mL | solubility [4]: 1000 µg/mL (≈ 1060 µM) | IC50 [5]: 0.26 nM | Hypotensive activity [1]: 35 mmHg | Hypotensive activity [2]: 30 mmHg

Reference: ChEMBL document CHEMBL1124884, “Potent renin inhibitory peptides containing hydrophilic end groups” (J Med Chem, 1990)
